Source: ChEMBL document CHEMBL1799944, “New 2-heterocyclyl-imidazo[2,1-i]purin-5-one derivatives as potent and selective human A3 adenosine receptor antagonists” (J Med Chem, 2011)
pIC50, pKi: −log10 of the molar value.

Assays:
Adenosine receptor A3 [1] = target: T1, Adenosine receptor A3 (Homo sapiens, UniProt P0DMS8); experiment: Displacement of [3H]MRE 3008F20 from human adenosine A3 receptor expressed in CHO cells after 120 mins by scintillation spectrometry; assay type: cell-based
T1 sequence (P0DMS8 whole entry): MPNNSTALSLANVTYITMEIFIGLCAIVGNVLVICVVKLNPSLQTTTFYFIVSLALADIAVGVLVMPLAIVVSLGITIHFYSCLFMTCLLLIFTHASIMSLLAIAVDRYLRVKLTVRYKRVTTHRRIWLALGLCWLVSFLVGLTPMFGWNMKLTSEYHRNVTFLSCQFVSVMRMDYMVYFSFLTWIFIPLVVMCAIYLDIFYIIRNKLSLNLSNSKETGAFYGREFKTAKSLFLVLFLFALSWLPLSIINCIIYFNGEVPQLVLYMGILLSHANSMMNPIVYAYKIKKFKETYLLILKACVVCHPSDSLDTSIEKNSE
How it was run: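 Membranes from hA3 CHO cells (50 μg protein/assay) in 50 mM Tris HCl, 10 mM MgCl2, 1 mM EDTA pH 7.4, adenosine deaminase-treated. Incubated with 1 nM [3H]MRE 3008F20 and 6-8 ligand concentrations, 120 min at 4 °C. Nonspecific defined with 1 μM MRE 3008F20 (~25% of total). GF/B filtration, three ice-cold washes, scintillation counting. Ki via Cheng-Prusoff; geometric mean, 95% confidence limits, n = 3-6.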

[2] = target: Adenosine receptors; A1 & A3 (Homo sapiens) (UniProt P30542+P0DMS8); experiment: Ratio of Ki for human adenosine A1 receptor to Ki for human adenosine A3 receptor
Adenosine receptor A2b = target: T2, Adenosine receptor A2b (Homo sapiens, UniProt P29275); experiment: Antagonist activity human adenosine A2B receptor expressed in CHO cells assessed as inhibition of NECA-mediated [3H]cAMP accumulation after 150 mins by scintillation counter; assay type: functional, cell-based
T2 sequence (P29275 whole entry): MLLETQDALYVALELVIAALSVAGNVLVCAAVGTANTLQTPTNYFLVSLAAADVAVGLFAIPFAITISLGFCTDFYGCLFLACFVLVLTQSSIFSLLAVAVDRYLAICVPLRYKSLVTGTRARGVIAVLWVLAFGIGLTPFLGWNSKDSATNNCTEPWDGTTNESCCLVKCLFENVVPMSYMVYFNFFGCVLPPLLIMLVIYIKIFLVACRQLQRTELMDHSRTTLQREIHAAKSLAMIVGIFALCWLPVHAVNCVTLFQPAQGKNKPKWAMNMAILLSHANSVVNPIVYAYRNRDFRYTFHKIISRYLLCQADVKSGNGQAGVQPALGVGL
How it was run: (§1)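 Intact CHO cells expressing hA2B (1 x 10^6 cells/assay), preincubated 10 min at 37 °C in saline buffer pH 7.4 with 2 IU/mL adenosine deaminase and Ro 20-1724. Antagonism of 100 nM NECA-stimulated cAMP rise. Stopped with cold 6% TCA, ether-extracted. cAMP measured by competition binding with [3H]cAMP and beef adrenal binding protein (4 °C, 150 min), charcoal separation, scintillation counting. IC50 by sigmoid nonlinear regression, mean ± SEM.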

Adenosine receptor A2a [3] = target: T3, Adenosine receptor A2a (Homo sapiens, UniProt P29274); experiment: Displacement of [3H]ZM 241385 from human adenosine A2A receptor expressed in CHO cells at <=5000 nM after 60 mins by scintillation spectrometry; assay type: cell-based
T3 sequence (P29274 whole entry): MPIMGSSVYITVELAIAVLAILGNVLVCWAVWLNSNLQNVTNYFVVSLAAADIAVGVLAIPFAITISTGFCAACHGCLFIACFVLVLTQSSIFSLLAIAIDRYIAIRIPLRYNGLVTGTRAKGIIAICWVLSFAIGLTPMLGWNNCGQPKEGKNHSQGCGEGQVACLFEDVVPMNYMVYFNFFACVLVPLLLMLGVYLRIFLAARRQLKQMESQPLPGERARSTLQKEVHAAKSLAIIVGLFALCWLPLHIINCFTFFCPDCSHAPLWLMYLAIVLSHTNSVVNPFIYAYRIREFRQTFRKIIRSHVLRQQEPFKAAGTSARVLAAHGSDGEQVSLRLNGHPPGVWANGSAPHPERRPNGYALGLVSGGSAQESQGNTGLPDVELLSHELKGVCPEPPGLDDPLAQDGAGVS

Adenosine receptor A2a [4] = target: T3, Adenosine receptor A2a; experiment: Displacement of [3H]ZM 241385 from human adenosine A2A receptor expressed in CHO cells after 60 mins by scintillation spectrometry; assay type: cell-based
[5] = target: T4, Adenosine receptor A2b (Homo sapiens) (UniProt P29275); experiment: Antagonist activity human adenosine A2B receptor expressed in CHO cells assessed as inhibition of NECA-mediated [3H]cAMP accumulation at =<5000 nM after 150 mins by scintillation counter; assay type: functional, cell-based; how it was run: as §1
T4 sequence (whole entry): T2 sequence (P29275 whole entry)

Adenosine receptor A1 = target: T5, Adenosine receptor A1 (Homo sapiens, UniProt P30542); experiment: Displacement of [3H]DPCPX from human adenosine A1 receptor expressed in CHO cells after 120 mins by scintillation spectrometry; assay type: cell-based
T5 sequence (P30542 whole entry): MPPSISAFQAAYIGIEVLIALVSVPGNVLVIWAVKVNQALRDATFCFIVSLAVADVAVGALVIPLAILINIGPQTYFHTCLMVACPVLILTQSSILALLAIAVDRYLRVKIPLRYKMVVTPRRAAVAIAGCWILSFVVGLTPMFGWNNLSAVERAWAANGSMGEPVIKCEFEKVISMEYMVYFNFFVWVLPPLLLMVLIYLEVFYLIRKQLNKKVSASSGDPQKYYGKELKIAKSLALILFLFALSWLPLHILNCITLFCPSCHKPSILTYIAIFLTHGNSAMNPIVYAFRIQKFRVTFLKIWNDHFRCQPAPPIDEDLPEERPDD
How it was run: (§2)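 hA1 CHO membranes (50 μg protein/assay) in 50 mM Tris HCl pH 7.4, pretreated with adenosine deaminase 2 UI/mL for 30 min at 37 °C. Incubated with 1 nM [3H]DPCPX plus 6-8 ligand concentrations for 120 min at 25 °C. Nonspecific binding defined with 1 μM DPCPX. Ki from IC50 by Cheng-Prusoff; geometric means with 95% confidence limits.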

Adenosine receptor A3 [6] = target: T1, Adenosine receptor A3; experiment: Antagonist activity human adenosine A3 receptor expressed in CHO cells assessed as blockade of Cl-IB-MECA-mediated inhibition of forskolin-stimulated [3H]cAMP accumulation after 150 mins by scintillation counter; assay type: functional, cell-based
How it was run: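 hA3-expressing CHO cells (1 x 10^6 cells/assay), preincubated 10 min at 37 °C in saline buffer pH 7.4 with adenosine deaminase 2 IU/mL and Ro 20-1724. Antagonism of 100 nM Cl-IB-MECA inhibition of cAMP in presence of 1 μM forskolin. Stopped with cold TCA. cAMP by [3H]cAMP competition protein binding (4 °C, 150 min), scintillation counting. IC50 from sigmoid nonlinear regression, mean ± SEM.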

[7] = target: T6, Adenosine receptor A1 (Homo sapiens) (UniProt P30542); experiment: Displacement of [3H]DPCPX from human adenosine A1 receptor expressed in CHO cells at =<5000 nM after 120 mins by scintillation spectrometry; assay type: cell-based; how it was run: as §2
T6 sequence (whole entry): T5 sequence (P30542 whole entry)

pKi (Adenosine receptor A3 [1]) | Ratio Ki [2] | pIC50 (Adenosine receptor A2b) | inhibition (Adenosine receptor A2a [3]) | pKi (Adenosine receptor A2a [4]) | inhibition [5] | pKi (Adenosine receptor A1) | pIC50 (Adenosine receptor A3 [6]) | inhibition [7] | SMILES
7.76 | > 290 | < 5.30 | 1% | < 5.30 | 8% | < 5.30 | – | – | Cc1cc(-c2nc3c([nH]2)C2=NC(C)CN2C(=O)N3Cc2ccccc2)n(C)n1 (racemic)
7.90 | – | < 5.30 | 3% | < 5.30 | 10% | 6.10 | – | – | CC[C@@H]1CN2C(=O)N(Cc3ccccc3)c3nc(-c4cc(C)nn4C)[nH]c3C2=N1
8.57 | – | < 5.30 | 12% | < 5.30 | 18% | 6.31 | 7.60 | – | CCC1CN2C(=O)N(Cc3ccccc3)c3nc(-c4cc(OC)no4)[nH]c3C2=N1 (racemic)
8.60 | – | < 5.30 | 1% | < 5.30 | 22% | 5.76 | 7.76 | – | COc1cc(-c2nc3c([nH]2)C2=N[C@@H](C)CN2C(=O)N3Cc2ccccc2)n(C)n1
8.45 | > 1400 | < 5.30 | 11% | < 5.30 | 13% | < 5.30 | 7.62 | 26% | C=CCN1C(=O)N2CC(C)N=C2c2[nH]c(-c3cc(OC)no3)nc21 (racemic)
7.99 | 60 | < 5.30 | 5% | < 5.30 | 20% | 6.21 | – | – | CCC1CN2C(=O)N(Cc3ccccc3)c3nc(-c4cc(C)nn4C)[nH]c3C2=N1 (racemic)
8.63 | – | < 5.30 | 15% | < 5.30 | 14% | 5.97 | 7.98 | – | C=CCN1C(=O)N2C[C@H](CC)N=C2c2[nH]c(-c3cc(OC)nn3C)nc21
8.51 | 610 | < 5.30 | 1% | < 5.30 | 11% | 5.72 | 7.56 | – | COc1cc(-c2nc3c([nH]2)C2=NC(C)CN2C(=O)N3Cc2ccccc2)n(C)n1 (stereo not given)
8.34 | 450 | < 5.30 | 7% | < 5.30 | 30% | 5.69 | 7.47 | – | C=CCN1C(=O)N2CC(C)N=C2c2[nH]c(-c3cc(C)nn3C)nc21 (racemic)
8.71 | – | < 5.30 | – | 5.82 | 25% | 5.52 | 7.84 | – | C=CCN1C(=O)N2CC(CC)N=C2c2[nH]c(-c3cc(OC)no3)nc21 (racemic)
8.41 | 105 | < 5.30 | 9% | < 5.30 | 22% | 6.39 | 7.69 | – | CCC1CN2C(=O)N(Cc3ccccc3)c3nc(-c4cc(OC)nn4C)[nH]c3C2=N1 (racemic)
7.67 | 56 | < 5.30 | 5% | < 5.30 | 14% | 5.92 | – | – | C=CCN1C(=O)N2CC(CC)N=C2c2[nH]c(-c3cc(OCc4ccccc4)nn3C)nc21 (racemic)
7.61 | 202 | < 5.30 | 25% | < 5.30 | 17% | < 5.30 | – | 47% | C=CCN1C(=O)N2CC(C)N=C2c2[nH]c(-c3cc(OCc4ccccc4)nn3C)nc21 (racemic)
7.88 | – | < 5.30 | 4% | < 5.30 | 13% | 6.26 | – | – | CC[C@H]1CN2C(=O)N(Cc3ccccc3)c3nc(-c4cc(C)nn4C)[nH]c3C2=N1
8.71 | 780 | < 5.30 | 1% | < 5.30 | 16% | 5.82 | 7.91 | – | C=CCN1C(=O)N2CC(CC)N=C2c2[nH]c(-c3cc(OC)nn3C)nc21 (racemic)
8.62 | – | < 5.30 | 11% | < 5.30 | 19% | 5.59 | 7.80 | – | COc1cc(-c2nc3c([nH]2)C2=N[C@H](C)CN2C(=O)N3Cc2ccccc2)n(C)n1
8.22 | – | < 5.30 | 4% | < 5.30 | 12% | 5.71 | 7.39 | – | C=CCN1C(=O)N2C[C@H](C)N=C2c2[nH]c(-c3cc(C)nn3C)nc21
7.86 | > 359 | < 5.30 | 1% | < 5.30 | 9% | < 5.30 | – | 13% | C=CCN1C(=O)N2CC(C)N=C2c2[nH]c(-c3cc(C)n(C)n3)nc21 (racemic)
7.40 | 42 | < 5.30 | – | 5.67 | 12% | 5.77 | – | – | CCC1CN2C(=O)N(Cc3ccccc3)c3nc(-c4cc(OCc5ccccc5)nn4C)[nH]c3C2=N1 (racemic)
8.52 | 170 | < 5.30 | 8% | < 5.30 | 20% | 6.29 | 7.52 | – | C=CCN1C(=O)N2CC(CC)N=C2c2[nH]c(-c3cc(C)nn3C)nc21 (racemic)
8.30 | – | < 5.30 | 1% | < 5.30 | 10% | 5.60 | 7.44 | – | C=CCN1C(=O)N2C[C@@H](C)N=C2c2[nH]c(-c3cc(C)nn3C)nc21
8.84 | – | < 5.30 | 13% | < 5.30 | 21% | 5.60 | 7.63 | – | C=CCN1C(=O)N2C[C@@H](CC)N=C2c2[nH]c(-c3cc(OC)nn3C)nc21
7.35 | 57 | < 5.30 | – | 5.70 | 13% | 5.59 | – | – | CC1CN2C(=O)N(Cc3ccccc3)c3nc(-c4cc(OCc5ccccc5)nn4C)[nH]c3C2=N1 (racemic)
